The text below walks through data of publication PMC3210016 (Cancer research, 2010).

Assay [1] deals with HCC2429 cells. Nature of the assay: Apoptosis screen of peptide library. The settings on record: representative experiment, Figure 1A, quadruplicate. In kind it is cell-based, human. An outline of the steps: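 A library of 155 peptides (5–15 residues) spanning the 34 EGF-like repeats of the Notch3 ECD was screened. HCC2429 and HeLa cells were seeded at 3,000 cells per well in 384-well format. Annexin V Alexa Fluor 680 (1:2,200 in RPMI) and peptide solution (0.1 mg/ml in RPMI before addition) were added. After overnight incubation, fluorescence was read on an FMAT 8100 HTS system, in quadruplicate per peptide.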

Assay [2] concerns HCC2429 cells. Kind of assay: Apoptosis assay. In kind it is cell-based, human. The following applies: HCC2429, 24 hours, serum-free RPMI, flow cytometry; Figure 2D. An outline of the steps: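 HCC2429 cells were exposed for 24 hours in serum-free RPMI to Notch3 ECD-derived peptides or peptide–Fc fusion proteins. The concentration was not given. Apoptotic fraction was measured with an Annexin V-FITC kit on a flow cytometer, with a γ-secretase inhibitor as positive control. Comparisons used the Wilcoxon rank-sum test, with significance at P < 0.05.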
For orientation: Flow cytometry measures light scatter and fluorescence of single cells or particles in a stream.

With CATAV [Peptide N102], the “Induction of apoptosis (fluorescence, FMAT 8100 HTS)” value (“Induction of apoptosis” for short) in the assay on HCC2429 cells [1] was “induced apoptosis”. On to CFHGAT [Peptide N103], for which the “Induction of apoptosis” value with HCC2429 cells [1] is “induced apoptosis”.

As to CLNGGS [Peptide N132], the “Induction of apoptosis” value in the assay with HCC2429 cells [1] is “induced apoptosis”. For CVCVNGWTGES [Peptide N17], the “Apoptosis (Annexin V-FITC)” value with HCC2429 cells [2] is given as “highest apoptotic activity”.
